{"source": "paper PMC5014123", "about": "(Nature communications, 2015)", "key": {"[1]": {"target": "T1, ADAM8 (Homo sapiens, UniProt P78325)", "T1 sequence (P78325 17-497)": "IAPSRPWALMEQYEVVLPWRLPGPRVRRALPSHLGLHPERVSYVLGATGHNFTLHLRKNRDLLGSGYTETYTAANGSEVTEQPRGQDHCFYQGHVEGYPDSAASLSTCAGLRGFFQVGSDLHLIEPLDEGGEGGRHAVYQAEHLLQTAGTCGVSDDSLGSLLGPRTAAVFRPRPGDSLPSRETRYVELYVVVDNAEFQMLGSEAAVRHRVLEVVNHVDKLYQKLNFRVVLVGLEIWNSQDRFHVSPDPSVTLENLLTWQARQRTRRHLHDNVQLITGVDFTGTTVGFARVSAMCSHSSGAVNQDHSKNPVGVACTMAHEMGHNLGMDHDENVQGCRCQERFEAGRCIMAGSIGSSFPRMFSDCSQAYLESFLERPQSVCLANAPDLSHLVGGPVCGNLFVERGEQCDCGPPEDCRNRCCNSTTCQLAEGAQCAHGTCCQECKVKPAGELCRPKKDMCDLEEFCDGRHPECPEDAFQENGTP", "type": "biochemical"}, "[2]": {"target": "T2, ADAM8 (Homo sapiens, UniProt P78325)", "T2 sequence (P78325 17-824)": "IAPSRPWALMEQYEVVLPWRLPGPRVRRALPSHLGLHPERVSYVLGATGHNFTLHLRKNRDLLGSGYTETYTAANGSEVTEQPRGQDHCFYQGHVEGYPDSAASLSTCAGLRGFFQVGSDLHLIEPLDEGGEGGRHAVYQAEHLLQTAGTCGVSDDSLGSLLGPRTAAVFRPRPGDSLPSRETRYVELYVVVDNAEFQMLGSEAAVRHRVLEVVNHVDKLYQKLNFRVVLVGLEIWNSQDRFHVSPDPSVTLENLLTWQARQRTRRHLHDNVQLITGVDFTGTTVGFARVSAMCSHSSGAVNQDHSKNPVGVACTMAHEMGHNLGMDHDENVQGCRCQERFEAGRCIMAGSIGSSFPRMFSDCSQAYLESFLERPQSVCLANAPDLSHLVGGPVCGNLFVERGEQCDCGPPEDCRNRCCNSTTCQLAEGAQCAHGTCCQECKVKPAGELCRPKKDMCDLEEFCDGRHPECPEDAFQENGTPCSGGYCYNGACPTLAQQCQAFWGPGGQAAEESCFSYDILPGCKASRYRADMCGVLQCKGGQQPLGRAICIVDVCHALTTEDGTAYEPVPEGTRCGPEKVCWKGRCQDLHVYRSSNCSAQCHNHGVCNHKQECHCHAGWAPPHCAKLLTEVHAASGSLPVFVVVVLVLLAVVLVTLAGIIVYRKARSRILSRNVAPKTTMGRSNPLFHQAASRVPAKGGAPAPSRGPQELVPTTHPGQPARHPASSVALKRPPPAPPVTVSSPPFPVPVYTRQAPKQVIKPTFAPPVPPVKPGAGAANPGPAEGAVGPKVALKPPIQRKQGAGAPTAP", "type": "cell-based"}, "[3]": {"test_system": "Panc1_A8 cells", "experiment": "Invasion assay of Panc1_A8 cells", "type": "cell-based, human", "settings": "matrigel, 10 µM, 18h", "procedure,_shortened": "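Panc1_ctrl and Panc1_A8 cells were run in duplicate with the ERK1/2 inhibitor U0126 (10 uM) for 18 h. Invasiveness is expressed relative to control. Statistics were by ANOVA and Student's t-test.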"}, "[4]": {"test_system": "MMP-2", "experiment": "PrAMA inference of MMP-2 activity in PDAC cell lines", "type": "cell-based, human", "settings": "Panc1_A8 cells, 1 µM, 24 hours, relative to vehicle", "procedure,_shortened": "(§1)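 Cells were cultured in duplicate for 24 h in serum-free, phenol-red-free DMEM, and medium and sucrose-buffer membrane fractions were collected. […] Activities were inferred from fold-change cleavage rates against purified-enzyme specificity matrices, in three repeats. Panc1_A8 received 1 uM test compound for 24 h versus vehicle; AsPC-1 knockdowns were compared with shCtrl.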"}, "[5]": {"test_system": "MMP-14", "experiment": "PrAMA inference of MMP-14 activity in PDAC cell lines", "type": "cell-based, human", "settings": "Panc1_A8 cells, 1 µM, 24 hours, relative to vehicle", "procedure,_shortened": "as §1"}, "[6]": {"target": "T2, ADAM8", "experiment": "PrAMA inference of ADAM8 activity in PDAC cell lines", "type": "cell-based", "settings": "Panc1_A8 cells, 1 µM, 24 hours, relative to vehicle"}, "[7]": {"test_system": "ERK1/2 phosphorylation", "experiment": "Western blot of ERK1/2 phosphorylation in Panc1 cells", "type": "cell-based, human", "settings": "Panc1_A8 cells; BK-1361 500 nM; U0126 10 µM", "procedure,_shortened": "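ERK1/2 phosphorylation in Panc1_ctrl and Panc1_A8 cell lysates was detected by western blot with antibodies against the phosphorylated kinase forms, with or without 500 nM test compound.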"}}, "note": "Read-outs that look alike come from different tables or passages of the source.", "data": [{"smiles": "CNC(=O)[C@@H](NC(=O)[C@H](CC(C)C)[C@H](O)C(=O)NO)C(C)(C)C", "note": "[BB-2516, Marimastat]", "values": [{"measurement": "IC50", "setting": "[1]", "value": "1.05 ± 0.154", "unit": "µM"}, {"measurement": "IC50", "setting": "[2]", "value": "1.25 ± 0.103", "unit": "µM"}]}, {"smiles": "N#CC(=C(/N)Sc1ccccc1N)/C(C#N)=C(/N)Sc1ccccc1N", "note": "[U0126]", "values": [{"measurement": "invasion of Panc1_A8 cells (ERK1/2 inhibitor)", "setting": "[3]", "value": "decreased invasion"}, {"measurement": "MMP-2 activity (PrAMA), Panc1_A8", "setting": "[4]", "value": "slight effect"}, {"measurement": "MMP-14 activity (PrAMA), Panc1_A8", "setting": "[5]", "value": "greater effect"}, {"measurement": "ADAM8 activity (PrAMA), Panc1_A8", "setting": "[6]", "value": "not affected"}, {"measurement": "ERK1/2 phosphorylation (pERK1/2)", "setting": "[7]", "value": "blocked ERK1/2 phosphorylation"}]}, {"smiles": "CNC(=O)[C@H](Cc1ccccc1)NC(=O)[C@H](CC(C)C)[C@H](CSc1cccs1)C(=O)NO", "note": "[BB-94, Batimastat]", "values": [{"measurement": "IC50", "setting": "[2]", "value": "0.057 ± 0.006", "unit": "µM"}, {"measurement": "MMP-2 activity (PrAMA), Panc1_A8", "setting": "[4]", "value": "reduced"}, {"measurement": "MMP-14 activity (PrAMA), Panc1_A8", "setting": "[5]", "value": "reduced"}, {"measurement": "ADAM8 activity (PrAMA), Panc1_A8", "setting": "[6]", "value": "reduced"}]}]}
